# Experimental data from ChEMBL document CHEMBL1139577, “Discovery of 3-OH-3-methylpipecolic hydroxamates: potent orally active inhibitors of aggrecanase and MMP-13” (Bioorg Med Chem Lett, 2005).
# How the values were obtained:
# [1] = Inhibitory concentration against aggrecanase from porcine chondrocytes using [35S]-sulfate (5 mCi/ml) as radioligand and adding IL-1alpha (5 ng/ml) incubated for 10h; set-up: species or system Sus scrofa
# Summary of the method: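 Cell-based assay in porcine chondrocytes. Glycosaminoglycan chains were labelled by including [³⁵S]sulfate (5 mCi/ml) in the culture medium, and unincorporated label was washed out before aggrecan degradation was assessed.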
# [2] = Inhibitory concentration against MMP-13
# Interstitial collagenase = target: T1, Interstitial collagenase (Homo sapiens, UniProt P03956); assay: Inhibitory concentration against MMP-1
# T1 sequence (P03956 whole entry): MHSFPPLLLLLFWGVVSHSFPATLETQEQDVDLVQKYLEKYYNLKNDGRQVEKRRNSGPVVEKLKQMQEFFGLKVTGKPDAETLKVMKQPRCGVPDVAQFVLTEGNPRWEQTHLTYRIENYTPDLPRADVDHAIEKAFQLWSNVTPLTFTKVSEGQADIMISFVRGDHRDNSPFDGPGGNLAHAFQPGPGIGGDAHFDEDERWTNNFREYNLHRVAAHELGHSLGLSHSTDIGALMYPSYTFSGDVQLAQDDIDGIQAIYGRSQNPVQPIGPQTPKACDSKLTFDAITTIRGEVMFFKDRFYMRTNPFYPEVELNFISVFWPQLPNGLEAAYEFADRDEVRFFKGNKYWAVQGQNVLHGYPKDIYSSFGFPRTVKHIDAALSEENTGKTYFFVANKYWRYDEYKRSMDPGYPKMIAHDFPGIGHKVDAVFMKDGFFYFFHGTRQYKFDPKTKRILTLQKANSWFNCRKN
# [3] = target: Disintegrin and metalloproteinase domain-containing protein 17 (Rattus norvegicus, UniProt Q9Z1K9); assay: Inhibitory concentration against rat TACE
# [4] = target: T2, A disintegrin and metalloproteinase with thrombospondin motifs 4 (Homo sapiens) (UniProt O75173); assay: Inhibitory concentration at 500 nM against aggrecanase from porcine chondrocytes using [35S]-sulfate (5 mCi/ml) as radioligand and adding IL-1alpha (5 ng/ml) incubated for 10h; conditions: Sus scrofa, target entry is the homologue from another species
# T2 sequence (whole entry): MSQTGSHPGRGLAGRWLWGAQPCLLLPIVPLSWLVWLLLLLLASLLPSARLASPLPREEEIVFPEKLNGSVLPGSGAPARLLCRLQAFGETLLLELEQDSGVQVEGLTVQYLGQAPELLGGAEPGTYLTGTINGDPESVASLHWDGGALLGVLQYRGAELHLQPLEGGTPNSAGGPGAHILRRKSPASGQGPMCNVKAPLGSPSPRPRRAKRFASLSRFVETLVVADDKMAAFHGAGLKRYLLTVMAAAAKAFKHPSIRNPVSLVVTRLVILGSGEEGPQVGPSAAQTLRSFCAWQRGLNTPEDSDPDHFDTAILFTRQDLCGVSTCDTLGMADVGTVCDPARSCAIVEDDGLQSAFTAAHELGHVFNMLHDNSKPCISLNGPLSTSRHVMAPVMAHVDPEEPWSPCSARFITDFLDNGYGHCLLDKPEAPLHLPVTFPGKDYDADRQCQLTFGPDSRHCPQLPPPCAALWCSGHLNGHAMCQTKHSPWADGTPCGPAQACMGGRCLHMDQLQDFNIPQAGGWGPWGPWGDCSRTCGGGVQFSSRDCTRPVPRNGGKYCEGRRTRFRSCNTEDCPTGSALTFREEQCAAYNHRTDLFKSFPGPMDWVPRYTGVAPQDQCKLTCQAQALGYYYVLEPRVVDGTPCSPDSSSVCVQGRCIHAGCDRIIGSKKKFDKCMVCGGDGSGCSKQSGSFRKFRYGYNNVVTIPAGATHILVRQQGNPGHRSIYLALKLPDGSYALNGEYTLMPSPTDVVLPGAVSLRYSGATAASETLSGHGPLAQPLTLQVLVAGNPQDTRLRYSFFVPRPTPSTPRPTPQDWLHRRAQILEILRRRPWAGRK
# [5] = Half life in dog; format: ADME, Canis lupus familiaris; conditions: in vivo
# [6] = Clearance in dog; format: ADME, organism-based, Canis lupus familiaris; conditions: plasma, read-out: Clp
# [7] = Half life in rat; format: ADME; conditions: in vivo
# Summary of the method: (§1)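 Male Sprague–Dawley rats with jugular vein catheters got an iv bolus of 5 mg/kg in glycerol formal. Jugular blood was drawn at 5, 15 and 30 min and at 1, 2, 4, 6, 8 and 24 h. Plasma was diluted with an equal volume of water, extracted with MTBE and assayed by LC–MS/MS. Parameters were derived by non-compartmental analysis.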
# [8] = Clearance in rat; format: ADME, organism-based; conditions: plasma, read-out: Clp; summary of the method: as §1
# Neutrophil collagenase = Neutrophil collagenase (Homo sapiens, UniProt P22894); assay: Inhibitory concentration against MMP-8
# Bos taurus [9] = organism: Bos taurus; assay: Inhibition of IL-1 induced aggrecan degradation in bovine nasal cartilage explants; format: functional
# Summary of the method: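 Bovine nasal cartilage plugs (4 mm diameter and length) were cultured in serum-free DMEM with IL-1α plus inhibitor. After 48 h, samples were analysed for GAG content by the DMMB assay.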
# Cricetinae gen. sp. [10] = assay: Potent inhibition of MMP-13 induced collagen degradation in hamster knee joints; format: functional, Cricetulus griseus; conditions: Knee joint
# Stromelysin-1 = Stromelysin-1 (Homo sapiens, UniProt P08254); assay: Inhibitory concentration against MMP-3
# [11] = target: Matrix metalloproteinase-9 (Homo sapiens, UniProt P14780); assay: Inhibitory concentration against MMP-9
# [12] = target: 72 kDa type IV collagenase (Homo sapiens, UniProt P08253); assay: Inhibitory concentration against MMP-2
# Bos taurus [13] = organism: Bos taurus; assay: Inhibition of IL-1 induced collagen degradation in bovine nasal cartilage explants; format: functional
# Cricetinae gen. sp. [14] = assay: Potent inhibition of IL-1 induced aggrecan degradation in hamster; format: functional, Cricetulus griseus
# Cell line = assay: Inhibition of IL-1 induced aggrecan degradation in human osteoarthritic cartilage; format: functional, cell-based; conditions: Cartilage tissue
# Summary of the method: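 Articular cartilage came from total knee replacement and was cut into 1 × 2 mm pieces. These were cultured in DMEM with 0.5% fetal bovine serum and stimulated with IL-1α (50 ng/ml) plus oncostatin M (50 ng/ml). After 48 h, released GAG in the medium was measured by DMMB; n = 2.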
# [15] = target: Matrix metalloproteinase-14 (Homo sapiens, UniProt P50281); assay: Inhibitory concentration against MMP-14
# Sequence of Disintegrin and metalloproteinase domain-containing protein 17 (Q9Z1K9 whole entry, the tested form may be a part): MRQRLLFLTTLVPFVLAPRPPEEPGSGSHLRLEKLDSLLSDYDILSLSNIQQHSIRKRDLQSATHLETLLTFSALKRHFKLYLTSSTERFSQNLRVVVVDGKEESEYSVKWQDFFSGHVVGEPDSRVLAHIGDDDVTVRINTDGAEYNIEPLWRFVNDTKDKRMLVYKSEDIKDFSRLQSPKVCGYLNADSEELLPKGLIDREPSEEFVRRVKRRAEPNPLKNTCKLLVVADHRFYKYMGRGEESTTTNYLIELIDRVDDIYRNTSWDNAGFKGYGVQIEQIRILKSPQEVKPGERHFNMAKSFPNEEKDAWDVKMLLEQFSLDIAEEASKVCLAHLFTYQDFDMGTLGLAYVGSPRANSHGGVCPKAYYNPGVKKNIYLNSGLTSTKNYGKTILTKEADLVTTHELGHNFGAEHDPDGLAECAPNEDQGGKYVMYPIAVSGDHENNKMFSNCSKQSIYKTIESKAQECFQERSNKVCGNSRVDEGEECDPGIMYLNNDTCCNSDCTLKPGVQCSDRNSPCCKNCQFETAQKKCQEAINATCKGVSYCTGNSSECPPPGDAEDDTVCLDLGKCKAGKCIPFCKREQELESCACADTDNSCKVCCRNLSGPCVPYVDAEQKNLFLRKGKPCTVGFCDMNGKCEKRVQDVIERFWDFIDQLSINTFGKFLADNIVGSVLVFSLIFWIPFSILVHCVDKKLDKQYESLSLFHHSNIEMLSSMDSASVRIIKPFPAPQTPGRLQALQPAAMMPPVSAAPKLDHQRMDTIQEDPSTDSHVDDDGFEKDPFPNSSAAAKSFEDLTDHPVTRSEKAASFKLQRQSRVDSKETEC
# Sequence of Neutrophil collagenase (P22894 whole entry): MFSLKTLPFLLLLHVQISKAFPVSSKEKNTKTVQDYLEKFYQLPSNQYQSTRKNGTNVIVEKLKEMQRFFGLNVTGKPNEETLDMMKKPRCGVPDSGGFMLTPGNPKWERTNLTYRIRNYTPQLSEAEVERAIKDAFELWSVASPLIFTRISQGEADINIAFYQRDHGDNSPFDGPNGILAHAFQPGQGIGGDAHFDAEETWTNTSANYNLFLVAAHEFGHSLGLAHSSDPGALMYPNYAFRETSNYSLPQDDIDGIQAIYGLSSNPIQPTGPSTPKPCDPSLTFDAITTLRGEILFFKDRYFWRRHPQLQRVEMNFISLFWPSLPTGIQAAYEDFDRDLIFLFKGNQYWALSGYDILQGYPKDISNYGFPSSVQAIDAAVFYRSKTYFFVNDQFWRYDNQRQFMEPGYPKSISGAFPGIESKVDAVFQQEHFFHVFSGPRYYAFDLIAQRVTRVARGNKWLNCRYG
# Sequence of Stromelysin-1 (P08254 whole entry): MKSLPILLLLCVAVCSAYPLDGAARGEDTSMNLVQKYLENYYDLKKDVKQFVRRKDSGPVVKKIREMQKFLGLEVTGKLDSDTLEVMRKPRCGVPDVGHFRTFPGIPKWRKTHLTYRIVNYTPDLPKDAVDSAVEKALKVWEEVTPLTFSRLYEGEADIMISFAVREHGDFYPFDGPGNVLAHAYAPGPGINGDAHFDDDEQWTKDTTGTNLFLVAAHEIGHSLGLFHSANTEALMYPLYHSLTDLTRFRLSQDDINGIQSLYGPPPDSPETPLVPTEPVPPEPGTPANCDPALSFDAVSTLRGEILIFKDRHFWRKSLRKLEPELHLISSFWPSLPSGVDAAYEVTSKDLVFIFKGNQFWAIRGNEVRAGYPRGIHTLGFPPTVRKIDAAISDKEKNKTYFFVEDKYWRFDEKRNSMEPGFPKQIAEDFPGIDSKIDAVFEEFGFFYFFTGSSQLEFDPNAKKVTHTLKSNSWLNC
# Sequence of 72 kDa type IV collagenase (P08253 whole entry): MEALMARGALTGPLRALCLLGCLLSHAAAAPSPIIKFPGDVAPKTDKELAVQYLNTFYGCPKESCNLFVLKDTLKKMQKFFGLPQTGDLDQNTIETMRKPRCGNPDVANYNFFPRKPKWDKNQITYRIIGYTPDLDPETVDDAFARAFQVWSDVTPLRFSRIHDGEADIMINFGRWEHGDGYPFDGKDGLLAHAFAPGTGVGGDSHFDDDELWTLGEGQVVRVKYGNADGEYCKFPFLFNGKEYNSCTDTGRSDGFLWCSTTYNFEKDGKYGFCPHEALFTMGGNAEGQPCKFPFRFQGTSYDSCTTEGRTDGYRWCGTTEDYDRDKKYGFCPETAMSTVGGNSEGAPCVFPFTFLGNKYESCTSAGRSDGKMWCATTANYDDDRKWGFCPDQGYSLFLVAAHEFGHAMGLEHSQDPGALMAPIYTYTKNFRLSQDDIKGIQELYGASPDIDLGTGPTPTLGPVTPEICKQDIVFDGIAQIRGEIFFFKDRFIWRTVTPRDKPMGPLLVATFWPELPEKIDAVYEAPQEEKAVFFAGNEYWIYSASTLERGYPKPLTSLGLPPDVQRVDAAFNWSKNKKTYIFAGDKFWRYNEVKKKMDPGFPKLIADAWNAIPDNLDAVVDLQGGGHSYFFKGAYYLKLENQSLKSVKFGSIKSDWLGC
# Sequence of Matrix metalloproteinase-9 (P14780 whole entry): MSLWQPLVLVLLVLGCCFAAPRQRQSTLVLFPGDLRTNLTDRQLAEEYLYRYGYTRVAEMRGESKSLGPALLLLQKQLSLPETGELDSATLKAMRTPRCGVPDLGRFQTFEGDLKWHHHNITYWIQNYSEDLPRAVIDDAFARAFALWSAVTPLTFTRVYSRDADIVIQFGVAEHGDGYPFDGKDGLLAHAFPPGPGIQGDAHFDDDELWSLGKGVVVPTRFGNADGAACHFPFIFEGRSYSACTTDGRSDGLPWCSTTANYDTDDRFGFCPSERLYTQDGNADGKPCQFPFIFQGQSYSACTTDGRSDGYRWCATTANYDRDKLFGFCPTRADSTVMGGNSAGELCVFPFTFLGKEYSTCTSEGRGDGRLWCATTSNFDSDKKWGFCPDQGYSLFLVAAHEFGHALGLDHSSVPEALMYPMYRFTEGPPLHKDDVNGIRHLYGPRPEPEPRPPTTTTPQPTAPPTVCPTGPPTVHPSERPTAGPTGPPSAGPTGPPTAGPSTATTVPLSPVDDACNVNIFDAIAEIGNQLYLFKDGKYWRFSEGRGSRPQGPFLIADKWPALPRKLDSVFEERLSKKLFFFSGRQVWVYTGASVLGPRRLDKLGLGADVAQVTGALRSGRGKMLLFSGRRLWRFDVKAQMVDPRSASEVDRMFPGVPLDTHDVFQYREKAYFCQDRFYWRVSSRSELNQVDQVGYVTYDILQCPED
SMILES,IC50 [1],IC50 [2],IC50 (Interstitial collagenase),IC50 [3],also measured
C[C@@]1(O)CCCN(S(=O)(=O)c2ccc(OCc3ccc(Cl)cc3F)cc2)[C@H]1C(=O)NO,7.9 nM,0.87 nM,120 nM,,
Cc1cc(F)ccc1COc1ccc(S(=O)(=O)N2CCC[C@@](C)(O)[C@@H]2C(=O)NO)cc1,4.7 nM,2.9 nM,,15 nM,
COc1ccccc1COc1ccc(S(=O)(=O)N2CCC[C@@](C)(O)[C@@H]2C(=O)NO)cc1,,18 nM,2600 nM,,inhibition [4]: 73%
CC[C@]1(O)CCCN(S(=O)(=O)c2ccc(OCc3ccc(F)cc3)cc2)[C@H]1C(=O)NO,490 nM,3.6 nM,1100 nM,1.7 nM,
Cc1ncccc1COc1ccc(S(=O)(=O)N2CCC[C@@](C)(O)[C@@H]2C(=O)NO)cc1,51 nM,1.5 nM,1600 nM,,
C[C@@]1(O)CCCN(S(=O)(=O)c2ccc(OCc3cccc4ccncc34)cc2)[C@H]1C(=O)NO,17 nM,18 nM,7800 nM,,
C[C@@]1(O)CCCN(S(=O)(=O)c2ccc(OCc3ccc(F)cc3)cc2)[C@H]1C(=O)NO (stereo in doubt; 17),,,420 nM,14 nM,
C[C@]1(O)CCCN(S(=O)(=O)c2ccc(OCc3ccc(F)cc3)cc2)[C@H]1C(=O)NO,> 1000 nM,6.5 nM,1100 nM,11 nM,
Cc1c(F)cccc1COc1ccc(S(=O)(=O)N2CCC[C@@](C)(O)[C@@H]2C(=O)NO)cc1,11 nM,3.2 nM,1300 nM,10 nM,
Cc1ccc(F)cc1COc1ccc(S(=O)(=O)N2CCC[C@@](C)(O)[C@@H]2C(=O)NO)cc1,15 nM,2.5 nM,,,
C[C@@]1(O)CCCN(S(=O)(=O)c2ccc(OCc3cccc(F)c3)cc2)[C@H]1C(=O)NO,85 nM,1.5 nM,340 nM,,
C[C@@]1(O)CCCN(S(=O)(=O)c2ccc(OCc3cccc(Cl)c3)cc2)[C@H]1C(=O)NO,78 nM,2.5 nM,860 nM,,
C[C@@]1(O)CCCN(S(=O)(=O)c2ccc(OCc3ccccc3Cl)cc2)[C@H]1C(=O)NO,3.7 nM,1 nM,,,
C[C@@]1(O)CCCN(S(=O)(=O)c2ccc(OCc3ccncc3)cc2)[C@H]1C(=O)NO,,2 nM,190 nM,,inhibition [4]: 8.1%
C[C@@]1(O)CCCN(S(=O)(=O)c2ccc(OCc3ccc(F)cc3)cc2)[C@H]1C(=O)NO (stereo in doubt; 11),120 nM,3.7 nM,420 nM,14 nM,
C[C@@]1(O)CCCN(S(=O)(=O)c2ccc(OCc3ccccc3F)cc2)[C@H]1C(=O)NO,14 nM,0.49 nM,180 nM,,
C[C@@]1(O)CCCN(S(=O)(=O)c2ccc(OCc3ccnc(Cl)c3)cc2)[C@H]1C(=O)NO,15 nM,0.43 nM,520 nM,,
CC1(C)C[C@@H](O)CN(S(=O)(=O)c2ccc(OCc3ccc(Cl)cc3Cl)cc2)[C@H]1C(=O)NO,,,,,half-life [5]: 120 min; clearance [6]: 25 mL/min/kg; half-life [7]: 120 min; clearance [8]: 44 mL/min/kg
CC[C@@]1(O)CCCN(S(=O)(=O)c2ccc(OCc3ccc(F)cc3)cc2)[C@H]1C(=O)NO,500 nM,1.6 nM,500 nM,18 nM,
C[C@@]1(O)CCCN(S(=O)(=O)c2ccc(OCc3cnccn3)cc2)[C@H]1C(=O)NO,,7.4 nM,1600 nM,,inhibition [4]: 8%
C[C@@]1(O)CCCN(S(=O)(=O)c2ccc(OCc3ccc(F)cc3Cl)cc2)[C@H]1C(=O)NO,1.5 nM,0.9 nM,310 nM,,half-life [5]: 276 min; IC50 (Neutrophil collagenase): 1 nM; clearance [6]: 11 mL/min/kg; IC50 (Bos taurus [9]): 10.3 nM; ED50 (Cricetinae gen. sp. [10]): 13 mg/kg; half-life [7]: 120 min; IC50 (Stromelysin-1): 5 nM; IC50 [11]: 11 nM; clearance [8]: 13 mL/min/kg; IC50 [12]: 4 nM; IC50 (Bos taurus [13]): 100 nM; ED50 (Cricetinae gen. sp. [14]): 4.6 mg/kg; IC50 (Cell line): 6 nM; IC50 [15]: 83 nM
Cc1ccccc1COc1ccc(S(=O)(=O)N2CCC[C@@](C)(O)[C@@H]2C(=O)NO)cc1,6.9 nM,0.65 nM,310 nM,,
C[C@@]1(O)CCCN(S(=O)(=O)c2ccc(OCc3ccccc3C#N)cc2)[C@H]1C(=O)NO,,9.7 nM,2700 nM,,inhibition [4]: 55%
CCCC[C@]1(O)CCCN(S(=O)(=O)c2ccc(OCc3ccc(F)cc3)cc2)[C@H]1C(=O)NO,2000 nM,4.9 nM,2900 nM,23 nM,
C[C@@]1(O)CCCN(S(=O)(=O)c2ccc(OCc3cccc4cccnc34)cc2)[C@H]1C(=O)NO,19 nM,4.1 nM,120 nM,,
